A selection: hits, their analogues and other compounds. The true share with any hit is near 3.1%.
VIM-2 inhibitor: blocks Pseudomonas aeruginosa VIM-2 metallo-beta-lactamase. purified VIM-2, nitrocefin hydrolysis, epi-absorbance fluorescence. inhibition, % at 5.6 µM. actives 0.89% (n = 290,000);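 active = inhibition above the mean of all tested compounds plus 3 SD, cutoff set per screening run, cut at about 7.5% in these data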;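 also: red hydrolysis product quenches plate fluorescence so inhibitors raise well fluorescence; 0% = enzyme with DMSO and 100% = DMSO without enzyme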
IMP-1 inhibitor: inhibitors of Pseudomonas aeruginosa IMP-1 metallo-beta-lactamase; purified IMP-1, nitrocefin hydrolysis, epi-absorbance fluorescence; inhibition, % at 5.6 µM; actives 0.45% (n = 290,000);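 active = inhibition above the mean plus 3 SD of all compounds in the same screening run, cut at about 4.5% in these data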;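 also: 0% = IMP-1 with DMSO and 100% = DMSO wells lacking enzyme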
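System: Purified IMP-1 | Read-out basis: Percent enzyme inhibition | Controls: IMP-1 with DMSO as 0%, enzyme-free DMSO as 100% | Replicates: One well per compound | Doses: 5.6 µM nominal single concentration | Detection: Epi-absorbance fluorescence, 480 nm excitation, 530 nm emission | Incubation: 25 °C, 15 min preincubation, 25 min reaction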
HCV NS3 hel inh: HCV NS3 helicase inhibition | NS3 helicase DNA unwinding, Cy5 molecular beacon fluorescence | inhibition, % at 10.9 µM | actives 0.56% (n = 290,000);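 active = inhibition above the mean of all tested compounds plus 3 SD, set per campaign, cut at about 35% in these data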;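 also: 0% = DMSO wells and 100% = thioflavine S control wells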
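System: HCV NS3 helicase fragment; control set: DMSO and thioflavine S; technique: Cy5 fluorescence at 0 and 60 min, beacon hairpin quenching; reagent: beacon DNA duplex substrate plus ATP; replicates: singlicate; schedule: 1 h reaction at 25 °C, ATP-initiated; medium: MOPS buffer pH 6.5 with MgCl2, DTT, Tween20, BSA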
HCV core dimer: HCV core protein dimerization inhibition | TR-FRET GST/Flag-core106 dimerization, 1536-well | inhibition, % at 5 µM | actives 0.33% (n = 300,000) | AID 1899;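 active = inhibition above the mean of all tested compounds plus 3 SD, set per screening campaign, cut at about 45% in these data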
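Assay system: GST-tagged and Flag-tagged HCV core protein residues 1-106 / Times: compound-protein-antibody incubation 4 h at 22.5 °C / Signal: time-resolved FRET, ex 340 nm, em 617 and 671 nm / Evaluation: % inhibition based on acceptor/donor emission ratio / Benchmarks: wells lacking GST-core106 and wells with excess unlabelled core106 / Repeats: singlicate, one well per compound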
SUMO HTRF inh: blocks human SUMOylation mediated by UBC9 | AID 2006 | inhibition, % at 35 µM | HTRF SUMOylation assay, SAE1/SAE2 + UBC9, in vitro | P63279 | actives 0.36% (n = 290,000); in the data active = inhibition above about 50%, passing the limit was not always enough
Target sequence (P63279 whole entry, looked up): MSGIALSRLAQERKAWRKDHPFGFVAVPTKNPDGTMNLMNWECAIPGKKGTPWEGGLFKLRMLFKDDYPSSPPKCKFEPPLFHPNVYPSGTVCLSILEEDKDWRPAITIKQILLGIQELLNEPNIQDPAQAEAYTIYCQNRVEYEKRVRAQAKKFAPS
PHOSPHO1 block: PHOSPHO1 (human) inhibition; Q8TCT1; recombinant PHOSPHO1, absorbance phosphatase assay; inhibition, % at 13.3 µM; actives 1.1% (n = 290,000); AID 1565; in the data active = inhibition above about 60%
Target sequence (Q8TCT1 whole entry, looked up): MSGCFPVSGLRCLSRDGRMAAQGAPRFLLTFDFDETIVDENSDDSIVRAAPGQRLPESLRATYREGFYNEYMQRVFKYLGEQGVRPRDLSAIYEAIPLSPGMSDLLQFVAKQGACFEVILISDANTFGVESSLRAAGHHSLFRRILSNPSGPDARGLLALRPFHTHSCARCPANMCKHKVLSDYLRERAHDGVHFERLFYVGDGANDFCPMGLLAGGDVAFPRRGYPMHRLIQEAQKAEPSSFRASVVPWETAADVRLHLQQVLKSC
* hit, by the source's call; / = no result given.

SMILES | VIM-2 inhibitor | IMP-1 inhibitor | HCV NS3 hel inh | HCV core dimer | SUMO HTRF inh | PHOSPHO1 block
O=C(CN1C(=O)/C(=C/c2cccc(Br)c2)SC1=S)NC1=NCCS1 | -4.7 | -1.2 | 14.0 | 49.6* | 45.0 | 32.2
Nc1nc(Nc2ccc(Cl)cc2)c(NC=O)c(=O)[nH]1 | / | / | / | -3.6 | / | /
COCCCNC(=O)c1cccn2c(=O)c3cc4ccccc4cc3nc12 | 6.5 | -2.3 | -14.9 | 3.7 | 72.6 | 94.9*
Cc1ccc(S(=O)(=O)N2CCC(NC(=O)OC(C)C)CC2)cc1 | 0.3 | -1.5 | 0.3 | 2.4 | 11.2 | 28.3
COc1ccc(C(=O)NC(=S)Nc2ccc(S(=O)(=O)Nc3cc(OC)nc(OC)n3)cc2)cc1 | -2.6 | -4.2 | -1.9 | 10.0 | 0.9 | -5.9
Cc1c2c(n3c(nc4ccccc43)c1C#N)N(CCN(C)C)CC2 | 11.3* | -3.8 | 1.2 | -0.6 | 28.8 | 32.2
Cc1coc2c(C)c3oc(=O)c(CCC(=O)NCCCN4CCOCC4)c(C)c3cc12 | 10.7* | -0.9 | -36.9 | 4.5 | 19.8 | 39.5
CC1CN(Cc2ccccc2)C(C)CC1O (stereo unspecified) | -4.3 | -4.0 | 0.3 | 2.2 | -0.1 | 51.2
CCCCCC(=O)Nc1nc(C)c(-c2csc(Nc3cc(Cl)ccc3OC)n2)s1 | -1.8 | -1.6 | 14.4 | 2.9 | 10.9 | 88.9*
COc1ccccc1CCNS(=O)(=O)CCNC(=O)c1ccc2c(c1)OCO2 | / | / | / | -12.0 | / | /
CN1C(=O)c2cccc3c(N(C)C)ccc(c23)C1=O | 9.8* | 1.1 | 0.7 | -13.2 | 5.6 | 13.8
COc1ccccc1NC(=O)Nc1ccnn1Cc1cccs1 | -2.5 | -4.0 | 2.9 | 7.9 | 77.6* | 8.8
CC(C)CCNC(=O)CN(C(=O)CCC(=O)Nc1nccs1)C1CCCCC1 | -1.1 | -1.4 | 1.6 | 0.3 | -3.8 | 31.9
Oc1ccc2ccccc2c1CNc1cnc2ccccc2c1 | 0.5 | -2.5 | 1.9 | -6.2 | -0.5 | 106.3*
Cc1ccc(NC(=O)CN2CC(C)SC2=NC2CCCCC2)cc1 (stereo unspecified) | -1.3 | -1.6 | -13.1 | -3.9 | -5.5 | 73.7*
Cc1cc(C)n2nc(-c3sccc3-n3c(C)ccc3C)cc2n1 | 0.8 | -1.5 | -3.4 | 4.0 | 28.8 | 37.0
Cc1nn(CC(=O)N2CCc3ccccc3C2)c(C)c1Cl | -0.9 | -2.0 | -3.9 | 3.1 | 7.2 | 47.5
O=C(NCc1ccccc1)c1ccc2nc(-c3ccco3)c(-c3ccco3)nc2c1 | 0.1 | -1.7 | 23.8 | 72.7* | 89.3 | 42.3
O=C1c2cccc3cccc(c23)C(=O)N1CCN1CCN(C(=S)Nc2ccccc2)CC1 | 7.8* | -3.0 | -2.5 | 23.2 | 6.4 | 16.7
CCN(CC)C(=O)c1ccc2nc3ccccc3nc2c1 | 1.8 | -2.2 | 2.0 | -19.1 | 15.1 | -17.0
CCCCNS(=O)(=O)c1ccc2nc(SCC(=O)N3CC(C)OC(C)C3)[nH]c2c1 (stereo unspecified) | -6.5 | -5.0 | 2.3 | -0.7 | 7.7 | 75.3*
CCn1c(-c2cc(-c3cc(OC)ccc3OC)nc3ccccc23)n[nH]c1=S | -3.8 | -4.9 | 5.3 | 5.5 | 10.1 | 90.2*
CC[C@@]1(O)C(=O)OCc2c1cc1n(c2=O)Cc2cc3c(CN(C)C)c(O)ccc3nc2-1 | / | / | / | 5.8 | / | /
COc1ccc(N2CCN(c3ccc4nnc(CCC(=O)Nc5ccc(C)cc5)n4n3)CC2)cc1 | -3.7 | -2.9 | -24.6 | 11.9 | -11.6 | 33.4
CCCC(=O)Nc1nc(C)c(-c2csc(Nc3cc(OC)ccc3OC)n2)s1 | -1.7 | -1.9 | -16.1 | -8.0 | 32.1 | 88.9*
O=C(NCCNC(=O)c1cc(OCC(F)(F)F)ccc1OCC(F)(F)F)Nc1cccc(C(F)(F)F)c1 | 0.5 | 7.0* | -17.8 | -4.5 | -9.4 | 2.3

High-throughput results from PubChem.
